Source: PubChem
A selection: hits, their analogues and other compounds. The true share with any hit is near 2.3%.
TRPC6 inh: mouse TRPC6 channel inhibitors, primary screen, cell-based, HEK293, membrane potential dye | Short transient receptor potential channel 6 (Mus musculus), Q61143 | ACh-evoked depolarization; stronger effect = lower value | B-score at 10 µM | 310,000 compounds, 1.1% hits;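 active means B-score under library mean minus 3 SD, initial fluorescence not abnormally high, positive integrated signal ratio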;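 further: B-score derived from integrated fluorescence ratio over the kinetic read; more negative B-score means stronger inhibition of depolarization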
Target sequence (Q61143 whole entry, looked up): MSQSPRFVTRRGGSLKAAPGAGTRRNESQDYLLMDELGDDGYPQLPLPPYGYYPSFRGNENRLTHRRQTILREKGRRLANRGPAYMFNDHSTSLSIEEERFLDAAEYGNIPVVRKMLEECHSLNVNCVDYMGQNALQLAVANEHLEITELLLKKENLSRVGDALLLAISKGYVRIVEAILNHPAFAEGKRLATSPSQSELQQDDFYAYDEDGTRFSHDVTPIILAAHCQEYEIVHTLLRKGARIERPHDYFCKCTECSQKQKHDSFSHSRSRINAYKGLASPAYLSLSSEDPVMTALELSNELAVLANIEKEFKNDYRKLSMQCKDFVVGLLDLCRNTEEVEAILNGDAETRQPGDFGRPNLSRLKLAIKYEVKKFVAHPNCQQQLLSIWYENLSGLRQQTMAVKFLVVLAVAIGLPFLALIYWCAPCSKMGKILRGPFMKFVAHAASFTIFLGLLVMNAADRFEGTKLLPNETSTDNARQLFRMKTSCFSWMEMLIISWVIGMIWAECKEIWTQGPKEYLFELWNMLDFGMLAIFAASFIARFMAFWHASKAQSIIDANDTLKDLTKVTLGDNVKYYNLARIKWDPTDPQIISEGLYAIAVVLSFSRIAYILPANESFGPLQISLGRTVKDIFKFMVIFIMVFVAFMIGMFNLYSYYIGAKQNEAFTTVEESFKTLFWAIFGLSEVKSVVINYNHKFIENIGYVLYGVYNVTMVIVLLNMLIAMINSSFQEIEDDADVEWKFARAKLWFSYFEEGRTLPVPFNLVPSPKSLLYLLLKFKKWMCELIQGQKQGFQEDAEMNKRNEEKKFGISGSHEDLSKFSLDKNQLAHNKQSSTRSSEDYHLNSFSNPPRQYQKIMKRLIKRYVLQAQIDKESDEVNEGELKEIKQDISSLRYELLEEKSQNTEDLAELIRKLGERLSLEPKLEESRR
TRPC6 act: mouse TRPC6 channel activators, primary screen, cell-based, HEK293, membrane potential dye | 310,000 compounds, 0.13% hits | B-score at 10 µM | HEK293-TRPC6 membrane potential dye fluorescence; stronger effect = higher value | AID 2550, 2010 | Short transient receptor potential channel 6 (Mus musculus), Q61143;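 active means B-score of the integrated fluorescence ratio above library mean plus 3 SD, and starting fluorescence ratio within library mean plus 5 SD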;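 further: higher score means more depolarization so channel activation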
TRPC4 act: activators of mouse TRPC4 channel, primary screen, Fluo4 calcium, HEK293 TRPC4beta/mu-opioid cells. Short transient receptor potential channel 4 (Mus musculus), Q9QUQ5. Fluo4 calcium fluorescence; stronger effect = higher value. B-score at 10 µM. 310,000 compounds, 0.49% hits. AID 2237, 2010;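 active means B-score above 5 SD of library B-scores, and initial fluorescence ratio not above library mean plus 5 SD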;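 further: positive B-score marks a calcium rise read as TRPC4 activation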
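Test system: HEK293 cells stably co-expressing mouse TRPC4beta and mu-opioid receptor | Schedule: Fluo4 dye loading 45 min at room temperature, 110 s recording | Measured by: Kinetic Fluo4 calcium fluorescence, 5 s baseline at 1 Hz | Evaluation: B score of integrated ratio | Controls: Buffer (low) and maximal DAMGO (high)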
TRPC4 block: inhibitors of mouse TRPC4 channel, primary screen, Fluo4 calcium, HEK293 TRPC4beta/mu-opioid cells; Short transient receptor potential channel 4 (Mus musculus), Q9QUQ5; DAMGO-evoked Fluo4 calcium flux; stronger effect = lower value; B-score at 10 µM; 300,000 compounds, 0.39% hits;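 active means B-score over 3 SD under the library average, no early fluorescence shift, positive overall ratio signal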
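Assay system: HEK293 cells with stable TRPC4beta plus mu-opioid receptor expression; Probe or stimulus: DAMGO in two steps, submaximal then maximal; Dosing: single-point compound dosing; Measured by: Fluo4 calcium-dye fluorescence, kinetic read; Read-out basis: B score from integrated Fluo4 fluorescence ratio.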
TRPC4 potent: positive allosteric modulators of TRPC4, primary screen, cell-based, mouse TRPC4beta, HEK293 mu-opioid, Fluo-4 calcium; Short transient receptor potential channel 4 (Mus musculus), Q9QUQ5; 310,000 compounds, 0.42% hits; DAMGO EC20, Fluo-4 Ca2+ flux; stronger effect = higher value; B-score at 10 µM;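 active means B-score of calcium response area above 5 SD of library B-scores, with initial fluorescence ratio within 5 SD of library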;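 further: B-score of integrated fluorescence ratio over time as area under calcium response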
TRPC4 sel inh 2: second selectivity test of TRPC6 inhibitors: effect on mouse TRPC4 | inhibition, % at 10 µM | 920 compounds, 42% hits | shares compounds with TRPC6 inh | HEK293 TRPC4/MOR, membrane potential dye fluorescence; channel activated by saturating DAMGO dose;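 active means compounds whose fluorescence signal differed from control wells by over 3 SD, either direction, in both duplicate plates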
TRPC4 spec: mouse TRPC4 modulation by TRPC6 hits, confirmation, selectivity assay for TRPC6 inhibitor project, cell-based, HEK293 TRPC4/mu-opioid, membrane potential dye | shares compounds with TRPC6 inh | membrane potential fluorescence | activity change, negative = inhibition, % at 10 µM | 920 compounds, 61% hits | AID 2777, 2010;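 active means rise or fall in signal beyond 3 SD of buffer-only wells in both replicate plates, either sign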;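 further: integrated kinetic ratio of fluorescence range over baseline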
HEK293 MPD ctr 2-1: nonspecific membrane potential effects, parental HEK293, confirmation, counter-screen for TRPC6 inhibitor project, cell-based, second counter screen | AID 2779, 2010 | shares compounds with TRPC6 inh | 920 compounds, 31% hits | signal change vs control, % at 10 µM | parental HEK293 membrane potential dye fluorescence; maximal acetylcholine challenge after compound addition;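 active means membrane potential signal moving either way by over 3 SD of the maximum-effect control, in both duplicate plates, meaning non-specific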
HEK293 MPD ctr-1: membrane potential modulation in parental HEK293, confirmation, counter-screen for TRPC6 inhibitor project, cell-based. 920 compounds, 60% hits. parental HEK293 membrane potential dye fluorescence. shares compounds with TRPC6 inh. membrane potential signal change, % at 10 µM;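 active means membrane potential signal shifting up or down by more than 3 SD of buffer-only wells, on both duplicate plates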
HEK293 MPD ctr-2: parental HEK293 membrane potential modulation, confirmation, counter-screen for TRPC6 modulator project, cell-based | membrane potential signal change, % at 10 µM | AID 488924, 2010 | shares compounds with TRPC6 inh | membrane potential dye fluorescence | 2,400 compounds, 51% hits;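 active means membrane potential signal moves up or down beyond 5 SD from buffer-only wells, on both duplicate plates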
HEK293 MPD ctr 2-2: parental HEK293 nonspecific activity of TRPC6 modulators, second screen; 2,400 compounds, 14% hits; shares compounds with TRPC6 inh; AID 488926; membrane potential dye fluorescence; after compound, maximal acetylcholine stimulation; inhibition, % at 10 µM;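 active means membrane potential signal drops by more than 5 SD from the mean control signal, in both duplicate plates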;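 further: plate controls were acetylcholine ECmax control wells for no effect and buffer only wells for full effect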
TRPC4 ctr mod: TRPC4 modulation by TRPC6 hit compounds, confirmation, selectivity assay for TRPC6 modulator project, cell-based, HEK293 TRPC4/mu-opioid, membrane potential dye, mouse; 2,400 compounds, 69% hits; membrane potential fluorescence; shares compounds with TRPC6 inh; percent change from control (negative = decrease, positive = increase), % at 10 µM; AID 488927, 2010;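 active means membrane potential signal moved up or down beyond 5 SD of buffer control wells, in both duplicate plates, actives on both sides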;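 further: plate controls were assay buffer wells for no effect and DAMGO maximal-effect wells for full effect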
TRPC4/MOR inh 2: second check of whether TRPC6 modulators also affect mouse TRPC4. HEK293 TRPC4/mu-opioid, membrane potential dye fluorescence; stimulated with maximal-effect DAMGO. shares compounds with TRPC6 inh. 2,400 compounds, 55% hits. inhibition, % at 10 µM;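 active means drop in membrane potential signal beyond 5 SD of the control wells in both duplicate plates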;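 further: TRPC4 counter screen for TRPC6 hits run under conditions tuned for TRPC6 not TRPC4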
TRPC6 block conf: mouse TRPC6 channel inhibitors, confirmation, HEK293 cells, membrane potential dye, duplicate | shares compounds with TRPC6 inh | ACh-evoked depolarization | inhibition, % at 10 µM | 3,300 compounds, 43% hits | AID 488960, 2010;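 active means fluorescence ratio falls more than 5 SD below the full-stimulation control mean, in both duplicate runs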;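 further: integrated fluorescence ratio of peak minus minimum over baseline after agonist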
TRPC6 act confirm: mouse TRPC6 channel activators, confirmation, HEK293 cells, membrane potential dye, duplicate; HEK293-TRPC6 membrane potential dye fluorescence, FDSS; activation, % at 10 µM; shares compounds with TRPC6 inh; AID 488961, 2010; 2,800 compounds, 11% hits;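 active means ratio signal rise beyond 5 SD above unstimulated control wells' mean, seen in both duplicate runs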;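 further: plate controls were buffer EC0 wells for no effect and acetylcholine ECmax response for full effect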
The depositor's hits bear a star; i = inactive; nt = not tested or not shown; + = active, no number.

SMILES	TRPC6 inh	TRPC6 act	TRPC4 act	TRPC4 block	TRPC4 potent	HEK293 MPD ctr-2	HEK293 MPD ctr 2-2	TRPC4 ctr mod	TRPC4/MOR inh 2	TRPC6 block conf	TRPC6 act confirm	others
CC1=Nc2ccccc2/C1=C/c1sc(=N)n(-c2nccs2)c1O	i	35.6*	i	i	i	713.5%*	i	110.5%*	i	i	191.5%*
O=c1cc(-c2ccccc2)[nH]n1-c1ccc([N+](=O)[O-])cc1	-7.88*	i	i	i	i	nt	nt	nt	nt	66.5%*	i	TRPC4 sel inh 2=i;TRPC4 spec=11.8%*;HEK293 MPD ctr 2-1=i;HEK293 MPD ctr-1=5.7%*
Cc1c(OCC(=O)NCCCN2CCCC2=O)ccc2c3c(c(=O)oc12)CCCC3	i	i	i	i	i	nt	nt	nt	nt	nt	nt
Cc1ccc(C)c(NC(=O)C(NCC(C)(C)N2CCOCC2)c2ccccc2)c1 (stereo unspecified)	-6.74*	i	i	i	i	nt	nt	nt	nt	i	nt	TRPC4 sel inh 2=i;TRPC4 spec=5.2%*;HEK293 MPD ctr 2-1=i;HEK293 MPD ctr-1=7.3%*
CCn1c(SCC(=O)NCC(=O)Nc2ccc(F)cc2)nnc1-c1ccncc1	i	i	i	i	i	nt	nt	nt	nt	nt	nt
O=C(N/N=C/c1c[nH]c2ccccc12)c1cc(Br)ccc1O	-6.33*	i	i	i	i	i	i	i	60.5%*	44.0%*	i
CCOC(=O)c1cn(CC)c2cc3c(cc2c1=O)OCO3	-5.79*	i	i	i	i	-126.0%*	i	-31.5%*	32.5%*	i	i
O=C(NCCNC(=O)c1cccc(O)c1)c1cccc(O)c1	i	i	i	i	i	nt	nt	nt	nt	nt	nt
CCn1c(SCC(=O)N/N=C(/C)c2ccncc2)nc2ccccc21	i	i	i	i	i	nt	nt	nt	nt	nt	nt
NC(=O)C1CCN(CC(=O)NC(=O)NC2CCCC2)CC1	i	i	i	i	i	nt	nt	nt	nt	nt	nt
Cc1ccccc1C(=O)N/N=C/c1ccc([N+](=O)[O-])s1	-6.1*	12.5*	i	i	i	i	i	13.0%*	i	i	i
CCOC(=O)C1=NNC(C(=O)c2ccc(Cl)cc2)C1c1ccccc1 (stereo unspecified)	i	i	i	i	i	nt	nt	nt	nt	nt	nt
COCCCNCCOCCOc1ccc(Cl)cc1C(C)(C)C	i	i	i	i	i	nt	nt	nt	nt	nt	nt
CCc1noc(C)c1C(=O)Nc1ccc(-c2nnc3n2CCCCC3)cc1	-4.98*	i	i	i	i	i	i	i	i	i	i
CCOc1ccc(CCNC(=O)CN(C)S(=O)(=O)c2cccs2)cc1OCC	i	i	i	i	i	nt	nt	nt	nt	nt	nt
CC1C(=O)N2CCCc3cc(NC(=O)C4CC4)cc1c32 (stereo unspecified)	i	i	i	i	i	nt	nt	nt	nt	nt	nt
Cn1c(=O)c2c(nc(SCCN3CCCCC3)n2Cc2ccccc2)n(C)c1=O	-9.18*	i	i	i	33*	nt	nt	nt	nt	i	i	TRPC4 sel inh 2=42.0%*;TRPC4 spec=22.4%*;HEK293 MPD ctr 2-1=i;HEK293 MPD ctr-1=-392.0%*
CC(O)CN=c1cc(-c2ccccc2)oc2ccc(Cl)cc12 (stereo unspecified)	-7.31*	i	i	i	i	-134.0%*	i	-28.5%*	37.0%*	57.5%*	i
CC1=CC2=NC(=O)/C(=C/c3coc4ccc(Cl)cc4c3=O)C(=N)N2O1	i	52*	i	i	i	+	+	287.0%*	101.0%*	nt	457.0%*
CCn1c(SCC(=O)Nc2ccc3c(c2)n(C)c(=O)n3C)nnc1-c1ccncc1	i	12.4*	i	i	i	246.5%*	i	36.5%*	i	i	118.5%*
Cc1ccc(N(CCC#N)C(=O)COC(=O)C2CCN(c3ccc(C(F)(F)F)cn3)CC2)cc1	i	i	i	i	i	nt	nt	nt	nt	nt	nt
N#C/C(=C/c1ccc(N2CCCCCC2)o1)c1ccc(F)cc1	i	i	i	i	i	nt	nt	nt	nt	nt	nt
CCN1CCN(c2c(Cl)cccc2NC(=O)c2ccc([N+](=O)[O-])cc2)CC1	-5.9*	i	99*	i	i	-225.0%*	i	-34.5%*	63.0%*	i	i
